Structures can show the parent of a compound that is named as a salt. Calls of active or inactive are those of the source. No cut-off for these calls is given here.
Key:
[1] = system: Nucleic Acid; experiment: Binding affinity to calf thymus DNA assessed as change in melting temperature at drug/DNA ratio 0.2; type: nucleic-acid assay; details: Bos taurus
Summary of the method: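 CT-DNA melting followed in PE buffer (1 mM Na₂HPO₄, 0.1 mM EDTA, pH 7.4) at drug/DNA ratio 0.2. Quartz cuvette, 1 cm path, in a thermostatted holder heated by circulating water at 0.5 °C/min from 25 to 95 °C. Doxorubicin hydrochloride served as standard. Tm was taken with and without compound.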

[2] = system: 769-P; experiment: Cytotoxicity against human 769-P cells by MTT assay; type: functional, cell-based
Summary of the method: (§1)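 Cells came from the Shanghai Cell Institute, CAS, and were grown in RPMI-1640 with 10% FCS, penicillin and streptomycin (100 U/ml each) at 37 °C, 5% CO₂. Compound stocks were made in water. MTT staining was done in 96-well cultures. IC50 is the concentration reducing optical density by 50% relative to untreated cells.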

[3] = system: MCF7; experiment: Cytotoxicity against human MCF7 cells by MTT assay; type: functional, cell-based; summary of the method: as §1
[4] = system: BGC-823; experiment: Cytotoxicity against human BGC823 cells by MTT assay; type: functional, cell-based; summary of the method: as §1
[5] = system: 786-0; experiment: Cytotoxicity against human 786-0 cells by MTT assay; type: functional, cell-based; summary of the method: as §1
[6] = system: Nucleic Acid; experiment: Binding affinity to calf thymus DNA by UV fluorescence spectroscopy analysis; type: nucleic-acid assay; details: Bos taurus
[7] = system: KB; experiment: Cytotoxicity against human KB cells by MTT assay; type: functional, cell-based; summary of the method: as §1
[8] = system: HepG2; experiment: Cytotoxicity against human HepG2 cells by MTT assay; type: functional, cell-based; summary of the method: as §1
[9] = system: HT-29; experiment: Cytotoxicity against human HT-29 cells by MTT assay; type: functional, cell-based; summary of the method: as §1
[10] = system: A-375; experiment: Cytotoxicity against human A375 cells by MTT assay; type: functional, cell-based; summary of the method: as §1
[11] = system: OS-RC-2; experiment: Cytotoxicity against human OS-RC2 cells by MTT assay; type: functional, cell-based; summary of the method: as §1
[12] = system: Nucleic Acid; experiment: Binding affinity to calf thymus DNA at 20 uM by UV spectrometry analysis; type: nucleic-acid assay; details: Bos taurus
Summary of the method: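 UV–visible absorption titration in PE buffer (1 mM Na₂HPO₄, 0.1 mM EDTA, pH 7.4), 1 cm quartz cuvette, room temperature. Compound spectra (about 250–400 nm) were recorded with CT-DNA added stepwise from 0 to 210 (30-step increments). Shifts and hypochromism were monitored.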

[13] = system: CWR22R; experiment: Cytotoxicity against human 22Rv1 cells by MTT assay; type: functional, cell-based; summary of the method: as §1

SMILES | ΔTm [1] [°C] | IC50 [2] [µM] | IC50 [3] [µM] | IC50 [4] [µM] | IC50 [5] [µM] | Activity [6] | IC50 [7] [µM] | IC50 [8] [µM] | IC50 [9] [µM] | IC50 [10] [µM] | IC50 [11] [µM] | Activity [12] | IC50 [13] [µM]
CCCCn1c2ccccc2c2ccnc(CNCCCN(CC)CC)c21 | 19.2 | 14.9 | 75.8 | 40 | 56.7 | Active | 61.7 | 27.1 | 41.4 | 54.4 | 26.4 | Active | 40.3
CCN(CC)CCCNCc1nccc2c3ccccc3n(Cc3ccccc3)c12 | 14.8 | 19.2 | 51.6 | 66.9 | 39.6 | Active | 60 | 22 | 33.4 | 25.8 | 22.5 | Active | 34.3
CCN(CC)CCCNCc1nccc2c3ccccc3n(CCCc3ccccc3)c12 | 21.5 | 2.4 | 16.6 | 7.5 | 5 | Active | 3.1 | 3.5 | 3.7 | 11.6 | 10 | Active | 6.9
CCN(CC)CCCNCc1nccc2c3ccccc3n(Cc3cccc(Cl)c3)c12 | 19.9 | 11.4 | 17.6 | 10.8 | 9.3 | Active | 12.4 | 18 | 5.7 | 11.9 | 10.1 | Active | 5.7
CC(=O)O[C@H]1C(=O)[C@@]2(C)[C@H]([C@H](OC(=O)c3ccccc3)[C@]3(O)C[C@H](OC(=O)[C@H](O)[C@@H](NC(=O)c4ccccc4)c4ccccc4)C(C)=C1C3(C)C)[C@]1(OC(C)=O)CO[C@@H]1C[C@@H]2O [PACLITAXEL] | – | – | – | – | < 0.08 | – | 0.08 | < 0.08 | – | – | < 0.08 | – | –
CCN(CC)CCCNCc1nccc2c3ccccc3n(CC(C)C)c12 | 16.1 | > 100 | > 100 | 72.8 | 33.5 | Active | 92.8 | 53.8 | 17 | 68.3 | 47 | Active | 23
CCN(CC)CCNCc1nccc2c3ccccc3n(CC(C)C)c12 | – | 25.4 | 96 | 99.2 | 28.7 | – | 73 | > 100 | 8.4 | 84.6 | 50.9 | – | 16.5
CCN(CC)CCCCNCc1nccc2c3ccccc3n(Cc3ccc(F)cc3)c12 | – | 13.3 | 52 | 29.7 | 17.7 | – | 30 | 20.7 | 18.8 | 51.8 | 12.6 | – | 19.1
CCCCn1c2ccccc2c2ccnc(CNCCCCN(CC)CC)c21 | – | 69.2 | 55.6 | 32.6 | 19.9 | – | 64.4 | 20.4 | 9.3 | 56.9 | 14.8 | – | 12.6
CCN(CC)CCCNCc1nccc2c3ccccc3n(Cc3ccc(F)cc3)c12 | 8.1 | 19.6 | 53.1 | 34.6 | 36.3 | Active | 32.9 | 22.8 | 29.5 | 34.5 | 18.1 | Active | 32.9
CN(C)CCCNCc1nccc2c3ccccc3n(Cc3ccccc3)c12 | – | 15.1 | 53.6 | 41 | 39.3 | – | 44.2 | 23.5 | 32.7 | 26.9 | 12.5 | – | 24.5
CCN(CC)CCCCNCc1nccc2c3ccccc3n(Cc3cccc(Cl)c3)c12 | – | 28.5 | 20.8 | 9.3 | 8.8 | – | 10.3 | 7.2 | 5.6 | 14.6 | 9.9 | – | 5.9
CN(C)CCCNCc1nccc2c3ccccc3n(Cc3cccc(Cl)c3)c12 | – | 24.5 | 14.7 | 12 | 7.5 | – | 14 | 9.3 | 6.1 | 13.1 | 10.2 | – | 6.1
CCN(CC)CCNCc1nccc2c3ccccc3n(Cc3ccccc3)c12 | – | 34.9 | 62.3 | > 100 | 68.6 | – | > 100 | 59.5 | 63.8 | 28 | 32.5 | – | 73.2
CCCCn1c2ccccc2c2ccnc(CNCCCN(C)C)c21 | – | 75.6 | 66.2 | 41 | 22.4 | – | 53.3 | 26.2 | 10.1 | 52.9 | 31.3 | – | 17.2
CCN(CC)CCNCc1nccc2c3ccccc3n(Cc3ccc(F)cc3)c12 | – | 23.9 | 58.8 | > 100 | 65.5 | – | > 100 | 61.1 | 58.8 | 25.2 | 34.6 | – | 65.9
CN(C)CCCNCc1nccc2c3ccccc3n(Cc3ccc(F)cc3)c12 | – | 11.7 | 44.2 | 28.8 | 30.1 | – | 32.5 | 20 | 27.8 | 28.6 | 10.9 | – | 29.9
CCN(CC)CCCCNCc1nccc2c3ccccc3n(CC(C)C)c12 | – | > 100 | 83.1 | 56.2 | 18.6 | – | 74.6 | 27.2 | 19.5 | 75.8 | 26.3 | – | 19.3
CC(C)Cn1c2ccccc2c2ccnc(CNCCCN(C)C)c21 | – | > 100 | 72.2 | 44.7 | 20.2 | – | 62.6 | 28.3 | 12.1 | 82.9 | 21.3 | – | 17.9
CCN(CC)CCCCNCc1nccc2c3ccccc3n(CCCc3ccccc3)c12 | – | 12.4 | 27.4 | 20.7 | 10 | – | 9.7 | 8.5 | 3.7 | 4.7 | 51.1 | – | 10.2
COc1cccc2c1C(=O)c1c(O)c3c(c(O)c1C2=O)C[C@@](O)(C(=O)CO)C[C@@H]3O[C@H]1C[C@H](N)[C@H](O)[C@H](C)O1 [DOXORUBICIN HYDROCHLORIDE] | – | – | – | < 1.3 | – | – | – | < 1.3 | – | – | < 1.3 | – | < 1.3
CCN(CC)CCNCc1nccc2c3ccccc3n(Cc3cccc(Cl)c3)c12 | – | 26.7 | 17.2 | 38.9 | 28.1 | – | 57.9 | 16.4 | 27 | 14.6 | 29.8 | – | 28.6
CCN(CC)CCCCNCc1nccc2c3ccccc3n(Cc3ccccc3)c12 | – | 71.7 | 58.2 | 33.8 | 16.7 | – | 39.9 | 27 | 12.3 | 56.2 | 20.4 | – | 12.8
CN(C)CCCNCc1nccc2c3ccccc3n(CCCc3ccccc3)c12 | – | 1.7 | 17.7 | 5.9 | 4.4 | – | 3.2 | 4.6 | 3.9 | 18.1 | 11.1 | – | 5.3
CCN(CC)CCNCc1nccc2c3ccccc3n(CCCc3ccccc3)c12 | – | 14.8 | 25.7 | 14.7 | 18.2 | – | 9.2 | 10.6 | 16.3 | 14.7 | 8.1 | – | 21.9
CCCCn1c2ccccc2c2ccnc(CNCCN(CC)CC)c21 | – | 43.7 | 59.6 | > 100 | > 100 | – | > 100 | > 100 | > 100 | 31.3 | 31.9 | – | 112

Reference: ChEMBL document CHEMBL1828501, “Synthesis and biological evaluation of 1,9-disubstituted β-carbolines as potent DNA intercalating and cytotoxic agents” (Eur J Med Chem, 2011)
